Test results: ChEMBL document CHEMBL3862016 (Bioorg Med Chem Lett, 2016)
pIC50: −log10 of the molar value.

Assays:
[1] = target: T1, Androgen receptor (Homo sapiens, UniProt P10275); assay: Displacement of [3H]mibolerone from androgen receptor (unknown origin) in membranes after 24 hrs by HAP adsorption assay
T1 sequence (P10275 whole entry): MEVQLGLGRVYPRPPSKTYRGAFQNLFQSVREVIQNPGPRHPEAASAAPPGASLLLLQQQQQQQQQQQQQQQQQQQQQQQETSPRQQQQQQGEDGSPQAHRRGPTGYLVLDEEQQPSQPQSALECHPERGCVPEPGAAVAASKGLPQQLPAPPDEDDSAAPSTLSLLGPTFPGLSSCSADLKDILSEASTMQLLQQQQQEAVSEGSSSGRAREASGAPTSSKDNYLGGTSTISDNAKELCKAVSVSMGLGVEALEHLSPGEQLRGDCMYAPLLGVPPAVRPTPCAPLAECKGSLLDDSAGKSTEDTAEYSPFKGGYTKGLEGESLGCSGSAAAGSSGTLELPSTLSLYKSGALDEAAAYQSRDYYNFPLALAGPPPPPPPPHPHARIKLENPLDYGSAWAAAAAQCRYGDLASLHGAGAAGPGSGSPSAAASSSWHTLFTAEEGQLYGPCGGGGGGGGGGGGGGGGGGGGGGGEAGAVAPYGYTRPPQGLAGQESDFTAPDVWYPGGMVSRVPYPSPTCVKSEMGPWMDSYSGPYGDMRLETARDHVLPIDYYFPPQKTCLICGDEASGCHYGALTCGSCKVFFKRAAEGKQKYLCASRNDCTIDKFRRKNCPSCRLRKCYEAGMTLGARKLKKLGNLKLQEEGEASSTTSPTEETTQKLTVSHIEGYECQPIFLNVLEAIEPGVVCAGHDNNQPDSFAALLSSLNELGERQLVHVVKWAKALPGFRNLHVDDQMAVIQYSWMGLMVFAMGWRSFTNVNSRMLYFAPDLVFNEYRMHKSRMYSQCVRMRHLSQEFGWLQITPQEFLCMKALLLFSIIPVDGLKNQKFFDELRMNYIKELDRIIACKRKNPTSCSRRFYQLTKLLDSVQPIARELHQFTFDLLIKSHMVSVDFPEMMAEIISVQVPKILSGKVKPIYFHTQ

[2] = Terminal half life in mouse at 10 mg/kg, sc by HPLC-MS analysis; assay type: ADME, organism-based; settings: in vivo, read-out: beta t1/2 (converted)
Method in brief: (§1)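 Mice dosed iv at 2 mg/kg, or ip or sc at 10 mg/kg. Plasma concentration–time profiles were obtained by sparse sampling with N = 3 per time-point. Parameters (Cmax, Tmax, AUClast, terminal t1/2, CL, Vz, bioavailability) were derived by noncompartmental analysis.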

[3] = Clearance in mouse at 2 mg/kg, iv by HPLC-MS analysis; assay type: ADME, organism-based; settings: in vivo; method in brief: as §1
[4] = Terminal half life in mouse at 10 mg/kg, ip by HPLC-MS analysis; assay type: ADME, organism-based; settings: in vivo, read-out: beta t1/2 (converted); method in brief: as §1
[5] = test system: UGT; assay: Metabolic stability in mouse liver microsomes assessed as UGT-mediated glucuronidation of compound by measuring parent compound remaining at 5 uM after 30 mins in presence of UDPGA by LC-MS/MS analysis; assay type: ADME; settings: read-out: Stability
[6] = Metabolic stability in mouse liver microsomes assessed as compound remaining at 1 uM measured after 30 mins in presence of NADPH by LC-MS/MS analysis; assay type: ADME; settings: read-out: Stability
[7] = AUClast in mouse at 10 mg/kg, sc by HPLC-MS analysis; assay type: ADME, organism-based; set-up: dose 10 mg/kg, time 0 - last, route subcutaneous; settings: in vivo; method in brief: as §1
[8] = Metabolic stability in human liver microsomes assessed as compound remaining at 1 uM measured after 30 mins in presence of NADPH by LC-MS/MS analysis; assay type: ADME; settings: read-out: Stability
[9] = Cmax in mouse at 10 mg/kg, sc by HPLC-MS analysis; assay type: ADME, organism-based; set-up: dose 10 mg/kg, route subcutaneous; settings: in vivo; method in brief: as §1
[10] = target: T2, Protein deacetylase HDAC6 (Homo sapiens, UniProt Q9UBN7); assay: Inhibition of HDAC6 (unknown origin) assessed as inhibition of fluorogenic peptide deacetylation
T2 sequence (Q9UBN7 whole entry): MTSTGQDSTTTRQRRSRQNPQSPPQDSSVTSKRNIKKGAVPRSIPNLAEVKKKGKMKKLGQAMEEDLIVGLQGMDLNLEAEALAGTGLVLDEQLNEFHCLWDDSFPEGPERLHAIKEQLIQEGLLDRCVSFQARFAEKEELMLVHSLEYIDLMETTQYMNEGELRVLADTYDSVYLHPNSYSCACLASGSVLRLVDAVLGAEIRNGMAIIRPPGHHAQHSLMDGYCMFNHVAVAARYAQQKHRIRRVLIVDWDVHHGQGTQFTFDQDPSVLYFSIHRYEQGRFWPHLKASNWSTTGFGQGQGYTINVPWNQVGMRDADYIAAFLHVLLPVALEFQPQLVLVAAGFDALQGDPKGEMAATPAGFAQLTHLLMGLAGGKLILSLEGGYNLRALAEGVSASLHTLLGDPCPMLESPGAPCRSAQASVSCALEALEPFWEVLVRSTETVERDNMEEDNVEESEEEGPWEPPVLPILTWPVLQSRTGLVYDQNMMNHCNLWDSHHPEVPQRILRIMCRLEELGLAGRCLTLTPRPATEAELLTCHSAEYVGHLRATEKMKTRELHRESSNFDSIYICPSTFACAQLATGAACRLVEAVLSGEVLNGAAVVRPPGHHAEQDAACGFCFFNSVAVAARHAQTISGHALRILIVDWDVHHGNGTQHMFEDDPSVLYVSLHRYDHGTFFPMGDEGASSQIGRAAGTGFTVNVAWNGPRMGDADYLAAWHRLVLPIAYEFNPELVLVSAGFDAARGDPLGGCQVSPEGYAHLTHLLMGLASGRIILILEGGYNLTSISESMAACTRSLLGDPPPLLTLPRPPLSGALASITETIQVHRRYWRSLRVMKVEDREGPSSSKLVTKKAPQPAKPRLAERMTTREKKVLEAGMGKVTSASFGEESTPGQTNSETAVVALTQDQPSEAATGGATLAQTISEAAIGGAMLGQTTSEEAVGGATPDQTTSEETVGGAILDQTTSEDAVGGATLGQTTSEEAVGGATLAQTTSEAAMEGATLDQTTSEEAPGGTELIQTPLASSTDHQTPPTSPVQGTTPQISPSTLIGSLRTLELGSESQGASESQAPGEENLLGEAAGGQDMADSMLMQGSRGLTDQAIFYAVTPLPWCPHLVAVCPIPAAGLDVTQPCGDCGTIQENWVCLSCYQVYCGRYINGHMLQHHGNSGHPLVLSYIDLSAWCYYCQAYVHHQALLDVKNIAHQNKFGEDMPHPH

[11] = target: Histone deacetylase 3 (Homo sapiens, UniProt O15379); assay: Inhibition of HDAC3 (unknown origin) assessed as inhibition of fluorogenic peptide deacetylation
Chain of Histone deacetylase 3 (O15379 whole entry): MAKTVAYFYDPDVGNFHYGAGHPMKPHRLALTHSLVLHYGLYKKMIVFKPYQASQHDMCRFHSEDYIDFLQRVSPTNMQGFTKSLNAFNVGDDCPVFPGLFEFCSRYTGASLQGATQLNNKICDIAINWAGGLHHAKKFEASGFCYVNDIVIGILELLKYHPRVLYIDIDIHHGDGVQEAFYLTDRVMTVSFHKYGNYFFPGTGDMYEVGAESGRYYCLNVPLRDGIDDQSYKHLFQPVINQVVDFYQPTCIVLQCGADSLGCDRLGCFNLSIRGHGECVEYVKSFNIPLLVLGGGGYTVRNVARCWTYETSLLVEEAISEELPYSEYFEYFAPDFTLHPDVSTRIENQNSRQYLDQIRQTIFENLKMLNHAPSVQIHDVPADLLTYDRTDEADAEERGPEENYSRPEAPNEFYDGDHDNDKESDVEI

[12] = Tmax in mouse at 10 mg/kg, sc by HPLC-MS analysis; assay type: ADME, organism-based; settings: in vivo; method in brief: as §1
[13] = Cmax in mouse at 2 mg/kg, iv by HPLC-MS analysis; assay type: ADME, organism-based; set-up: dose 2 mg/kg, route intravenous; settings: in vivo; method in brief: as §1
[14] = Cmax in mouse at 10 mg/kg, ip by HPLC-MS analysis; assay type: ADME, organism-based; set-up: dose 10 mg/kg, route intraperitoneal; settings: in vivo; method in brief: as §1
[15] = Tmax in mouse at 10 mg/kg, ip by HPLC-MS analysis; assay type: ADME, organism-based; settings: in vivo; method in brief: as §1
[16] = target: Histone deacetylase 1 (Homo sapiens, UniProt Q13547); assay: Inhibition of HDAC1 (unknown origin) assessed as inhibition of fluorogenic peptide deacetylation
Chain of Histone deacetylase 1 (Q13547 whole entry): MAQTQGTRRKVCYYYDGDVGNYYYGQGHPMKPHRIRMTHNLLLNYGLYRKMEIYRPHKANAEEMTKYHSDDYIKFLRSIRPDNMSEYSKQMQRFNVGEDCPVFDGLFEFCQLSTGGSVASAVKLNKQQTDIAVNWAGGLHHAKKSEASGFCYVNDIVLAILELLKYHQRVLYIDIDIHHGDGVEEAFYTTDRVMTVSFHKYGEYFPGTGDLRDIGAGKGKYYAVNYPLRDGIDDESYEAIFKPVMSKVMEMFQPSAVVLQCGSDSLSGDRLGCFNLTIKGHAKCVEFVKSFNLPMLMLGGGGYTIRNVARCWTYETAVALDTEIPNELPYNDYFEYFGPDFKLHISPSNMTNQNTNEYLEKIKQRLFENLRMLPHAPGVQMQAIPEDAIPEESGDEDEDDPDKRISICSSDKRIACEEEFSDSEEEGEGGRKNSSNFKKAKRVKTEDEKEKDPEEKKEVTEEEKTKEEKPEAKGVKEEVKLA

[17] = AUClast in mouse at 2 mg/kg, iv by HPLC-MS analysis; assay type: ADME, organism-based; set-up: dose 2 mg/kg, route intravenous, time 0 - last; settings: in vivo; method in brief: as §1
[18] = AUClast in mouse at 10 mg/kg, ip by HPLC-MS analysis; assay type: ADME, organism-based; set-up: dose 10 mg/kg, time 0 - last, route intraperitoneal; settings: in vivo; method in brief: as §1
[19] = target: Histone deacetylase 2 (Homo sapiens, UniProt Q92769); assay: Inhibition of HDAC2 (unknown origin) assessed as inhibition of fluorogenic peptide deacetylation
Chain of Histone deacetylase 2 (Q92769 whole entry): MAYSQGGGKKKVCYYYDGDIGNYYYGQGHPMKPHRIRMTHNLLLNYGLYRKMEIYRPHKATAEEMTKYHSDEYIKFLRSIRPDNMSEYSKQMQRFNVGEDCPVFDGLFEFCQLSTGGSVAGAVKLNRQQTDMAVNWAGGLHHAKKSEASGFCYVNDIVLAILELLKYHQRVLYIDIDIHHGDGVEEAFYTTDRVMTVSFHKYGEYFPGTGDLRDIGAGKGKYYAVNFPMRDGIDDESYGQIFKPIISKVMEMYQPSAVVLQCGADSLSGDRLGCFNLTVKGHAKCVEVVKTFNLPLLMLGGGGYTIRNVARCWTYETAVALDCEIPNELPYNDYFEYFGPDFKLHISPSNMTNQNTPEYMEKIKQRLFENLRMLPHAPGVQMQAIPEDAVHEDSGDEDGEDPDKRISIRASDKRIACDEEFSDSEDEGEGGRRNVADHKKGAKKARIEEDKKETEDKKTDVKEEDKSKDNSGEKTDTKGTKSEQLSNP

[20] = Apparent volume of distribution in mouse at 2 mg/kg, iv by HPLC-MS analysis; assay type: ADME, organism-based; settings: in vivo, read-out: Vz; method in brief: as §1
[21] = Terminal half life in mouse at 2 mg/kg, iv by HPLC-MS analysis; assay type: ADME, organism-based; settings: in vivo, read-out: beta t1/2 (converted); method in brief: as §1
[22] = Tmax in mouse at 2 mg/kg, iv by HPLC-MS analysis; assay type: ADME, organism-based; settings: in vivo; method in brief: as §1
[23] = Bioavailability in mouse at 10 mg/kg, ip by HPLC-MS analysis; assay type: ADME, organism-based; settings: in vivo; method in brief: as §1
[24] = test system: UGT; assay: Metabolic stability in human liver microsomes assessed as UGT-mediated glucuronidation of compound by measuring parent compound remaining at 5 uM after 30 mins in presence of UDPGA by LC-MS/MS analysis; assay type: ADME; settings: read-out: Stability
[25] = Bioavailability in mouse at 10 mg/kg, sc by HPLC-MS analysis; assay type: ADME, organism-based; settings: in vivo; method in brief: as §1

In the case of `CC1(C)C(=O)N(c2ccc(C#N)c(C(F)(F)F)c2)C(=S)N1c1ccc(C(=O)NCCCCCC(=O)NO)c(F)c1`, the pIC50 [1] was over 7.52, the half-life [2] was 205 min and the clearance [3] was 278 mL/min/kg. It also gave a half-life [4] of 660 min, a remaining at 0.5 h, 5 µM [5] of 46.1% and a remaining at 0.5 h, 1 µM [6] of 21.9%. For the same compound, the AUC(0-t) [7] was 1.03 µM·h, the remaining at 0.5 h, 1 µM [8] was 29.1% and the Cmax [9] was 269 nM. It also gave a pIC50 [10] of 7.44, a pIC50 [11] of 5.74 and a Tmax [12] of 30 min. For the same compound, the Cmax [13] was 706 nM, the Cmax [14] was 419 nM and the Tmax [15] was 60 min. It also gave a pIC50 [16] of 5.54, an AUC(0-t) [17] of 0.206 µM·h and an AUC(0-t) [18] of 0.846 µM·h. It also gave a pIC50 [19] of 5.65, a Vd [20] of 10.3 L/kg and a half-life [21] of 25.6 min. It also gave a Tmax [22] of 4.98 min, a bioavailability [23] of 82.1% and a remaining at 0.5 h, 5 µM [24] of 97.6%. It also gave a bioavailability [25] of 100%.
